In ChEMBL document CHEMBL3244228, “Synthesis and biological properties of 2-, 5-, and 6-fluoronorepinephrines” (J Med Chem, 1979) one finds EC50 and Activity data, which are given here for four molecules.

By EC50 is commonly meant the concentration giving half of the maximal effect.

Experiment [1] can be described thus: Agonist activity at alpha-adrenergic receptor in Hartley guinea pig aorta assessed as maximal contraction. In kind it is tissue-based, Cavia porcellus. In short, it runs like this:
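Aortic strip from 250-300 g male Hartley guinea pigs, in 10 mL Tyrode's solution at 37 °C aerated with 95% O2/5% CO2. Full concentration range, 0.1 to 100 μM. Response is percent of maximal contraction (largest contraction per dose relative to the maximum for (±)-NE). EC50 ± SD estimated from eight dose-response curves.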

The nature of experiment [2]: Agonist activity at beta-adrenergic receptor in Hartley guinea pig atria assessed as maximal increase in contraction rate. Also on record: species or system Cavia porcellus. In a few lines: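 Atria from 250-300 g male Hartley guinea pigs, bathed in 10 mL Tyrode's at 37 °C under 95% O2/5% CO2, dosed at 0.1 to 100 μM. Contraction rate read 60 s after each dose against the pre-experiment rate and expressed as percent of the maximal increase given by (±)-NE. EC50 ± SD from eight dose-response curves.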

Experiment [3] is described as follows: Agonist activity at beta-adrenergic receptor in Hartley guinea pig ileum assessed as maximal relaxation. The format is tissue-based. As to conditions: Cavia porcellus.
Experiment [4] is filed under the species Cavia porcellus. Nature of the experiment: Agonist activity at alpha-adrenergic receptor in Hartley guinea pig aorta assessed as maximal contraction in presence of alpha-adrenergic receptor antagonist phentolamine. The format is tissue-based.
Experiment [5] addresses Adrenergic receptor alpha (Rattus norvegicus) (UniProt P15823+P23944+P43140+P22086+P19328+P22909). In words: Agonist activity at alpha-adrenergic receptor in Sprague-Dawley rat cerebral cortex assessed as [3H]cAMP accumulation by liquid scintillation spectroscopy in presence of propranolol and phentolamine. In kind it is functional, tissue-based. (In general: cAMP levels reflect the balance of adenylyl cyclase and phosphodiesterase activity.)

Experiment [6] concerns the target Adrenergic receptor alpha. Nature of the experiment: Displacement of [3H]WB4101 from alpha-adrenergic receptor in Sprague-Dawley rat cerebral cortical membrane.
Experiment [7] is filed under the species Cavia porcellus. Nature of the experiment: Agonist activity at beta-adrenergic receptor in Hartley guinea pig atria assessed as maximal increase in contraction rate in presence of beta-adrenergic receptor antagonist propranolol.
For experiment [8], the species on record is Cavia porcellus. Nature of the experiment: Agonist activity at alpha-adrenergic receptor in Hartley guinea pig aorta assessed as maximal contraction in presence of beta-adrenergic receptor antagonist propranolol. The format is tissue-based.
Experiment [9] concerns the target Adrenergic receptor alpha. In words: Agonist activity at alpha-adrenergic receptor in Sprague-Dawley rat cerebral cortex assessed as [3H]cAMP accumulation by liquid scintillation spectroscopy in presence of propranolol. In kind it is functional, tissue-based. In a few lines: (§1)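 Male Sprague-Dawley rat cerebral cortical slices (260 μm, cross-chopped) are preincubated 15 min in Krebs-Ringer bicarbonate glucose buffer, labelled 40 min at 37 °C with adenine (30 μM) plus [3H]adenine, then equilibrated 5 min. Amines are applied at 1 to 100 μM for 10 min, with propranolol 10 μM for α responses and phentolamine 10 μM for β responses. Cyclic [3H]AMP is isolated from TCA extracts on a double column, corrected for carrier recovery and reported as percent conversion. EC50 from six dose-response curves.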

For experiment [10], the species on record is Cavia porcellus. Nature of the experiment: Agonist activity at beta-adrenergic receptor in Hartley guinea pig atria assessed as maximal increase in contraction rate in presence of alpha-adrenergic receptor antagonist phentolamine.
The target in experiment [11] is T1, Adrenergic receptor beta (Rattus norvegicus, UniProt P18090+P10608+P26255). In words: Displacement of [3H]dihydroalprenolol from beta-adrenergic receptor in Sprague-Dawley rat cerebral cortical membrane.
The target in experiment [12] is T1, Adrenergic receptor beta. Nature of the experiment: Agonist activity at beta-adrenergic receptor in Sprague-Dawley rat cerebral cortex assessed as [3H]cAMP accumulation by liquid scintillation spectroscopy in presence of phentolamine. In kind it is functional, tissue-based. In a few lines:
as §1

The source made the active and inactive calls. The rule behind the calls is not given here.

On to `NCC(O)c1ccc(O)c(O)c1` (configuration not stated), for which the EC50 in experiment [1] is 2.6 µM; in experiment [2] it was 0.7 µM; in [3], 15.6 µM.

With `Cl.NCC(O)c1cc(O)c(O)cc1F` (racemic), the outcome (in the experiment listed under Cavia porcellus [4]; in experiment [5]; in the experiment filed under Cavia porcellus [7]) was inactive. The EC50 in experiment [6] came out at 3 µM; in experiment [1], 2.5 µM; in [9], 5 µM; in experiment [2] it was 72 µM. In addition, the result in the experiment filed under Cavia porcellus [8] and in the experiment listed under Cavia porcellus [10] was Active.

As to `Cl.NCC(O)c1ccc(O)c(O)c1F` (racemic), the outcome in the experiment listed under Cavia porcellus [4] and in the experiment filed under Cavia porcellus [7] was inactive. The outcome (in experiment [5]; in the experiment filed under Cavia porcellus [8]; in the experiment filed under Cavia porcellus [10]) was Active. The EC50 was over 100 µM in [6], 110 µM in experiment [1], over 100 µM in [9] and 0.6 µM in [2].

Take `Cl.NCC(O)c1cc(O)c(O)c(F)c1` (racemic): the result in the experiment filed under Cavia porcellus [4] and in the experiment filed under Cavia porcellus [7] was inactive. The 50% effective concentration (EC50) in experiment [6] was found to be 15 µM; on Adrenergic receptor beta [11] it was 4 µM; on Adrenergic receptor beta [12], 2 µM; in [1], 2.4 µM; in experiment [9], 5 µM; in experiment [2], 0.11 µM. For the same molecule, in experiment [3], the EC50 is 44 µM. In addition, the result in the experiment filed under Cavia porcellus [8] and in the experiment filed under Cavia porcellus [10] was Active.
